Structures can show the parent of a compound that is named as a salt.
Experiments:
[1] = tested on: HL-60; assay: Cytotoxicity against human HL60 cells at 1 uM after 48 hrs by MTT assay; type: functional; details: HL-60, 48 h
How it was run: (§1)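 HL60 cells (ATCC) grown in RPMI with 10% FBS and seeded at 10 000 cells/well. After 48 h exposure, MTT added (0.5 mg/mL final) for 3 h at 37 °C. Formazan dissolved in SDS-HCl (20% SDS, 0.02 M HCl) and read at 570 nm. IC50 obtained by nonlinear regression.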

[2] = tested on: HL-60; assay: Cytotoxicity against human HL60 cells at 10 uM after 48 hrs by MTT assay; type: functional; details: HL-60, 48 h; how it was run: as §1
[3] = tested on: HL-60; assay: Cytotoxicity against human HL60 cells at 30 uM after 48 hrs by MTT assay; type: functional; details: HL-60, 48 h; how it was run: as §1
[4] = tested on: MCF7; assay: Cytotoxicity against human MCF7 cells at 1 uM after 48 hrs by MTT assay; type: functional; details: MCF7, 48 h
How it was run: (§2)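 MCF-7 cells (ATCC) maintained in DMEM with 10% FBS and plated at 10 000 cells/well. MTT (0.5 mg/mL final) then incubated 3 h at 37 °C. Formazan solubilized in 20% SDS/0.02 M HCl and absorbance read at 570 nm. IC50 from nonlinear regression.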

[5] = tested on: MCF7; assay: Cytotoxicity against human MCF7 cells at 10 uM after 48 hrs by MTT assay; type: functional; details: MCF7, 48 h; how it was run: as §2
[6] = tested on: MCF7; assay: Cytotoxicity against human MCF7 cells at 30 uM after 48 hrs by MTT assay; type: functional; details: MCF7, 48 h; how it was run: as §2
[7] = tested on: HL-60; assay: Cytotoxicity against human HL60 cells after 48 hrs by MTT assay; type: functional, cell-based; details: HL-60, 48 h; how it was run: as §1
[8] = tested on: MCF7; assay: Cytotoxicity against human MCF7 cells after 48 hrs by MTT assay; type: functional, cell-based; details: MCF7, 48 h; how it was run: as §2

SMILES: CC1=C2C3C(=O)C=C4C(=CC(=O)C(O)=C4C)[C@]3(C)CC[C@@]2(C)[C@@H]2C[C@@H](C)C(=O)C[C@]2(C)C1 (some centres undefined)
- inhibition at 1 µM [1]: 0%
- inhibition at 10 µM [2]: 0%
- inhibition at 30 µM [3]: 51%
- inhibition at 1 µM [4]: 9%
- inhibition at 10 µM [5]: 11%
- inhibition at 30 µM [6]: 5%

SMILES: COc1c(O)cc2c(c1C(=O)O)C(=O)C=C1[C@@]2(C)CC[C@@]2(C)[C@@H]3C[C@@H](C)C(=O)C[C@]3(C)CC[C@]12C
- inhibition at 1 µM [1]: 78%
- inhibition at 10 µM [2]: 57%
- inhibition at 30 µM [3]: 59%
- inhibition at 1 µM [4]: 15%
- inhibition at 10 µM [5]: 17%
- inhibition at 30 µM [6]: 11%

SMILES: COC(=O)[C@]1(C)CC[C@]2(C)CC[C@]3(C)C4CC(=O)c5cc(O)c(O)cc5[C@]4(C)CC[C@@]3(C)[C@@H]2C1 (some centres undefined)
- inhibition at 1 µM [1]: 35%
- inhibition at 10 µM [2]: 64%
- inhibition at 30 µM [3]: 65%
- inhibition at 1 µM [4]: 4%
- inhibition at 10 µM [5]: 0%
- inhibition at 30 µM [6]: 44%

SMILES: CC1=C(O)C(=O)C=C2C1=CC=C1[C@@]2(C)CC[C@@]2(C)[C@@H]3C[C@@](C)(O)C(=O)C[C@]3(C)CC[C@]12C
- IC50 [7]: 200 nM
- IC50 [8]: 1400 nM
- inhibition at 1 µM [1]: 80%
- inhibition at 10 µM [2]: 89%
- inhibition at 30 µM [3]: 90%
- inhibition at 1 µM [4]: 21%
- inhibition at 10 µM [5]: 100%
- inhibition at 30 µM [6]: 100%

SMILES: Cc1c(O)c(O)cc2c1C(=O)C=C1[C@@]2(C)CC[C@@]2(C)[C@@H]3C[C@@H](C)C(=O)C[C@]3(C)CC[C@]12C [6-OXOTINGENOL]
- inhibition at 1 µM [1]: 45%
- inhibition at 10 µM [2]: 85%
- inhibition at 30 µM [3]: 100%
- inhibition at 1 µM [4]: 10%
- inhibition at 10 µM [5]: 8%
- inhibition at 30 µM [6]: 17%

SMILES: CC1=C(O)C(=O)C=C2C1=CC=C1[C@@]2(C)CC[C@@]2(C)[C@@H]3C[C@](C)(O)C(=O)C[C@]3(C)CC[C@]12C [20ALPHA-HYDROXYTINGENONE]
- IC50 [7]: 400 nM
- IC50 [8]: 4700 nM
- inhibition at 1 µM [1]: 25%
- inhibition at 10 µM [2]: 100%
- inhibition at 30 µM [3]: 87%
- inhibition at 1 µM [4]: 14%
- inhibition at 10 µM [5]: 85%
- inhibition at 30 µM [6]: 100%

SMILES: COC(=O)[C@@]1(C)C[C@@H]2[C@@](C)(CC[C@]3(C)C4=CC=C5C(=CC(=O)C(O)=C5C)[C@]4(C)CC[C@@]23C)CC1=O [21-OXOPRISTIMERINE]
- IC50 [7]: 1400 nM
- IC50 [8]: 10000 nM
- inhibition at 1 µM [1]: 0%
- inhibition at 10 µM [2]: 88%
- inhibition at 30 µM [3]: 100%
- inhibition at 1 µM [4]: 0%
- inhibition at 10 µM [5]: 32%
- inhibition at 30 µM [6]: 91%

SMILES: CC1=C(O)C(=O)C=C2C1=CC(=O)[C@@H]1[C@@]2(C)CC[C@@]2(C)[C@@H]3C[C@@H](C)C(=O)C[C@]3(C)CC[C@]12C [AMAZOQUINONE]
- inhibition at 1 µM [1]: 66%
- inhibition at 10 µM [2]: 61%
- inhibition at 30 µM [3]: 100%
- inhibition at 1 µM [4]: 10%
- inhibition at 10 µM [5]: 16%
- inhibition at 30 µM [6]: 18%

SMILES: COC(=O)[C@@]1(C)C[C@@H]2[C@@](C)(CC[C@]3(C)C4CC(=O)c5c(cc(O)c(O)c5C)[C@]4(C)CC[C@@]23C)CC1=O (some centres undefined) [BLEPHARODOL]
- inhibition at 1 µM [1]: 69%
- inhibition at 10 µM [2]: 79%
- inhibition at 30 µM [3]: 100%
- inhibition at 1 µM [4]: 15%
- inhibition at 10 µM [5]: 8%
- inhibition at 30 µM [6]: 7%

SMILES: CC1=C(O)C(=O)CC2[C@]3(C)CC[C@@]4(C)[C@@H]5C[C@](C)(C(=O)O)CC[C@]5(C)CC[C@]4(C)C3CC[C@]12C=O (some centres undefined) [CANGORONINE]
- inhibition at 1 µM [1]: 40%
- inhibition at 10 µM [2]: 48%
- inhibition at 30 µM [3]: 60%
- inhibition at 1 µM [4]: 16%
- inhibition at 10 µM [5]: 9%
- inhibition at 30 µM [6]: 15%

SMILES: COC(=O)[C@]1(C)CC[C@]2(C)CC[C@]3(C)C4C(=O)C=C5C(=CC(=O)C(O)=C5C)[C@]4(C)CC[C@@]3(C)C2C1 (some centres undefined) [DISPERMOQUINONE]
- IC50 [7]: 1700 nM
- IC50 [8]: > 30000 nM
- inhibition at 1 µM [1]: 0%
- inhibition at 10 µM [2]: 100%
- inhibition at 30 µM [3]: 100%
- inhibition at 1 µM [4]: 9%
- inhibition at 10 µM [5]: 25%
- inhibition at 30 µM [6]: 60%

SMILES: COc1cccc2c1C(=O)c1c(O)c3c(c(O)c1C2=O)C[C@@](O)(C(=O)CO)C[C@@H]3O[C@H]1C[C@H](N)[C@H](O)[C@H](C)O1 [DOXORUBICIN HYDROCHLORIDE]
- IC50 [7]: 100 nM
- IC50 [8]: > 10000 nM
- inhibition at 1 µM [1]: 100%
- inhibition at 10 µM [2]: 89%
- inhibition at 30 µM [3]: 100%
- inhibition at 1 µM [4]: 69%
- inhibition at 10 µM [5]: 76%
- inhibition at 30 µM [6]: 98%

SMILES: COC(=O)[C@@]1(C)C[C@@H]2[C@@](C)(CC[C@]3(C)C4CC(=O)c5c(cc(O)c(O)c5C=O)[C@]4(C)CC[C@@]23C)CC1=O (some centres undefined) [MACROCARPIN A]
- IC50 [7]: 1700 nM
- IC50 [8]: > 30000 nM
- inhibition at 1 µM [1]: 0%
- inhibition at 10 µM [2]: 100%
- inhibition at 30 µM [3]: 100%
- inhibition at 1 µM [4]: 14%
- inhibition at 10 µM [5]: 25%
- inhibition at 30 µM [6]: 36%

SMILES: COC(=O)[C@]1(C)CC[C@]2(C)CC[C@]3(C)C4=CC=C5C(=CC(=O)C(O)=C5C)[C@]4(C)CC[C@@]3(C)[C@@H]2C1 [PRISTIMERIN]
- IC50 [7]: 200 nM
- IC50 [8]: 400 nM
- inhibition at 1 µM [1]: 96%
- inhibition at 10 µM [2]: 100%
- inhibition at 30 µM [3]: 100%
- inhibition at 1 µM [4]: 42%
- inhibition at 10 µM [5]: 100%
- inhibition at 30 µM [6]: 100%

SMILES: CC1=C(O)C(=O)C=C2C1=CC=C1[C@@]2(C)CC[C@@]2(C)[C@@H]3C[C@@H](C)C(=O)[C@@H](O)[C@]3(C)CC[C@]12C [TINGENIN B]
- IC50 [7]: 700 nM
- IC50 [8]: 4400 nM
- inhibition at 1 µM [1]: 55%
- inhibition at 10 µM [2]: 82%
- inhibition at 30 µM [3]: 88%
- inhibition at 1 µM [4]: 16%
- inhibition at 10 µM [5]: 96%
- inhibition at 30 µM [6]: 100%

SMILES: CC1=C(O)C(=O)C=C2C1=CC=C1[C@@]2(C)CC[C@@]2(C)[C@@H]3C[C@@H](C)C(=O)C[C@]3(C)CC[C@]12C [TINGENONE]
- IC50 [7]: 500 nM
- IC50 [8]: 3000 nM
- inhibition at 1 µM [1]: 46%
- inhibition at 10 µM [2]: 100%
- inhibition at 30 µM [3]: 96%
- inhibition at 1 µM [4]: 17%
- inhibition at 10 µM [5]: 97%
- inhibition at 30 µM [6]: 100%
